In paper PMC4430358 (Bioorganic & medicinal chemistry letters, 2015):
Entries after “also recorded” stand apart in the source; their conditions may differ. One block for each compound: values may come before it.

Assays:
[1] = system: GROα-mediated intracellular calcium release in isolated human PMNs; assay: Inhibition of GROα-mediated intracellular calcium release in isolated human PMNs; type: cell-based; details: for activity in the PMN assay: compared to compound 5; for fold drop in activity relative to compound 5: PMN calcium release assay
healthy subjects = details: clinical evaluation; cited from earlier work
[2] = Solubility in aqueous systems; type: physicochemical
Rat pharmacokinetics = type: in vivo; details: 1 mg/kg oral gavage in neat Labrasol; for plasma levels after oral gavage: LLOQ approximately 20 nM
[3] = Metabolic stability in monkey liver microsomes; type: in vitro ADME; details: Microsome stability (% remaining @ 60 min) monkey, 37°C, LC-MS
Sprague-Dawley rats = assay: Ozone rat model of pulmonary inflammation; type: in vivo; details: 1 mg/kg IV at t = 0, 5 and 9 h; 1 ppm ozone 4 h; BALF at 24 h
Method in brief: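 Sprague-Dawley rats, n = 4 per cohort, given IV vehicle (negative and positive groups) or test compound at 1 mg/kg at t = 0. They were then exposed to air (negative) or 1 ppm ozone for 4 h and redosed at 5 and 9 h. At 24 h rats were sacrificed and BALF collected. Cells were spun down, Wright-Giemsa stained and counted. BALF protein was measured by Bradford assay.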

[4] = Metabolic stability in rat liver microsomes; type: in vitro ADME
Method in brief: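 Test compound at 1 μM incubated with isolated rat liver microsomes for 60 min at 37 °C. Samples analysed by LC-MS at 0 and 60 min. Result expressed as percent parent remaining at 60 min.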

CXCR2 = target: T1, CXCR2 (Homo sapiens, UniProt P25025); assay: PathHunter β-arrestin assay; type: cell-based
T1 sequence (P25025 1-360): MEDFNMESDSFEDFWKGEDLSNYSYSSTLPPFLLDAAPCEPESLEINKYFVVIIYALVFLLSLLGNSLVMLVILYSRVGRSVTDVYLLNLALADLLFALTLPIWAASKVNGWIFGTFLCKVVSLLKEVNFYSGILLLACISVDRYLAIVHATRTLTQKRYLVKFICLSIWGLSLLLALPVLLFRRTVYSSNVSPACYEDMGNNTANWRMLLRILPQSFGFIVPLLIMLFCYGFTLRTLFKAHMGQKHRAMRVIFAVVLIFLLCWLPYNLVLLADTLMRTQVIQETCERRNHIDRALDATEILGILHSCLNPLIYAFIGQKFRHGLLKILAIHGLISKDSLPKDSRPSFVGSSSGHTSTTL

SMILES: O=C(Nc1ccc(F)cc1)c1ccc(SCc2cc3c(cc2B(O)O)OCO3)nc1 [Compound 13]
activity in the PMN assay [1]: complete lack of activity

SMILES: COc1cc(CSc2ccc(C(=O)Nc3ccc(F)cc3)cn2)c(B(O)O)cc1OC [Compound 12]
activity in the PMN assay [1]: complete lack of activity

SMILES: CC[C@@H](Nc1c(Nc2cccc(C(=O)N(C)C)c2O)c(=O)c1=O)c1ccc(C)o1 [navarixin]
ozone inhalation-induced sputum PMN recruitment (healthy subjects): inhibited

SMILES: O=C(Nc1ccc(F)cc1)c1ccc(SCc2cc(F)ccc2B(O)O)nc1 [Compound 15]
activity in the PMN assay [1]: equipotent

SMILES: O=C(Nc1ccc(F)cc1)c1ccc(SCCc2ccccc2B(O)O)nc1 [Compound 11]
fold drop in activity relative to compound 5 [1]: 10 fold

solubility in aqueous systems [2]: insolubility in aqueous systems
Rat PK AUC Oral (Rat pharmacokinetics): <LLOQ
plasma levels after oral gavage (Rat pharmacokinetics): < 20 nM
SMILES: O=C(Nc1ccc(F)cc1)c1ccc(SCc2ccccc2B(O)O)nc1 [Compound 5]

SMILES: O=C(Nc1ccc(F)cc1)c1ccc(SCCCCB(O)O)nc1 [Compound 10]
fold drop in activity relative to compound 5 [1]: 18 fold

solubility in aqueous systems [2]: insolubility in aqueous systems
remaining at 1 h, 1 μM [3]: > 90%
remaining at 1 h, 1 μM [4]: > 90%
Rat PK AUC Oral (Rat pharmacokinetics): <LLOQ
plasma levels after oral gavage (Rat pharmacokinetics): < 20 nM
mode of action (CXCR2): full antagonist
SMILES: O=C(Nc1ccc(F)cc1)c1ccc(SCc2cc(OC(F)(F)F)ccc2B(O)O)nc1 [Compound 6, 6-(2-boronic acid-5-trifluoromethoxy-benzylsulfanyl)-N-(4-fluoro-phenyl)-nicotinamide]
PMN influx to the lungs (BALF) (Sprague-Dawley rats): significantly decreased PMN influx to the lungs to near undetectable levels; also recorded: potent inhibition of PMN recruitment; also recorded: potent inhibition of neutrophil influx
macrophage influx (BALF) (Sprague-Dawley rats): significantly decreased

SMILES: COc1ccc(B(O)O)c(CSc2ccc(C(=O)Nc3ccc(F)cc3)cn2)c1 [Compound 14]
fold drop in activity relative to compound 5 [1]: 2 fold

SMILES: O=C(Nc1ccc(F)cc1)c1ccc(SCc2cccc(B(O)O)c2)nc1 [Compound 8]
fold drop in activity relative to compound 5 [1]: 30 fold
